Assay [1] concerns the target T1, cGMP-specific 3',5'-cyclic phosphodiesterase (Homo sapiens, UniProt O76074). The assay is described as follows: Inhibitory activity against phosphodiesterase 5 (PDE5) obtained from human corpus cavernosum tissue. The method in brief: (§1)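 Scintillation proximity assay: fixed enzyme amount with varying inhibitor concentrations; substrate cGMP (3:1 unlabelled to [³H]-labelled) at about 1/3 Km, so that IC50 ≈ Ki. Buffer 20 mM Tris–HCl pH 7.4, 5 mM MgCl2, BSA. Reactions started with enzyme, run 30–60 min at 30 °C, stopped with yttrium silicate SPA beads. Counts converted to % of uninhibited control; IC50 from curve fit.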

Assay [2] concerns the target Dual 3',5'-cyclic-AMP and -GMP phosphodiesterase 11A (Homo sapiens, UniProt Q9HCR9). The assay is described as follows: Inhibitory activity against phosphodiesterase 11 (PDE11) obtained from recombinant Sf9 expression. The method in brief:
as §1

A short description of assay [3]: Relative inhibition of PDE11 and PDE5.
For a further assay, the target named is Phosphodiesterase 6. The assay is described as follows: Inhibitory activity against phosphodiesterase 6 (PDE6) obtained from canine or bovine retina. It counts as protein assay. The method in brief: as §1
The target of assay [4] is T1, cGMP-specific 3',5'-cyclic phosphodiesterase. The assay is described as follows: Selectivity ratio of the compound against PDE6 to that of PED5.
Assay [5] is described as follows: Relative inhibitoin of PDE11 and PDE5.

Dual 3',5'-cyclic-AMP and -GMP phosphodiesterase 11A, sequence (Q9HCR9 whole entry): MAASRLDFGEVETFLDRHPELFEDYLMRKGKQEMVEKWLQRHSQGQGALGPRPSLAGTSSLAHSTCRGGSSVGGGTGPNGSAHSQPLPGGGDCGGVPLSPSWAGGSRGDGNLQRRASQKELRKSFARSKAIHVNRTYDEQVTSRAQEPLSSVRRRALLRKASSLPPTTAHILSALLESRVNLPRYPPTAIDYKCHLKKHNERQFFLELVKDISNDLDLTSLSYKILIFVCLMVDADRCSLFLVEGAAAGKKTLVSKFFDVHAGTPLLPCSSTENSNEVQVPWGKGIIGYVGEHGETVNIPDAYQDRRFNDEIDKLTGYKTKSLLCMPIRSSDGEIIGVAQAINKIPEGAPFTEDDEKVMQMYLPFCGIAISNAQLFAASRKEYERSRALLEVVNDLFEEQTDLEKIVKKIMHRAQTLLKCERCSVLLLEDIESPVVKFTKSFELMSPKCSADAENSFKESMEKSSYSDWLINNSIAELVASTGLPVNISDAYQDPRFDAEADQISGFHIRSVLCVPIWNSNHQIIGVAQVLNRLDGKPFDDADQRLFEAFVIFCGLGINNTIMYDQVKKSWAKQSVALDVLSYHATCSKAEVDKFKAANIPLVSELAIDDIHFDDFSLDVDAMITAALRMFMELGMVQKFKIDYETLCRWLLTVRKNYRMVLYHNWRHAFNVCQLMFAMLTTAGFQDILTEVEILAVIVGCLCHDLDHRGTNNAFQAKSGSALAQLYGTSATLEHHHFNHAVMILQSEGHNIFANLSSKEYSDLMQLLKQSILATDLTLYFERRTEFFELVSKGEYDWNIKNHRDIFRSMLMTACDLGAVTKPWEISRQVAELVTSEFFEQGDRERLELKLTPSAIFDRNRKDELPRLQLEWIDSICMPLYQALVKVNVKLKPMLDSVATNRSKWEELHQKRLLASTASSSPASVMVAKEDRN

The term IC50 denotes the concentration at which inhibition is half-maximal. For `COc1ccc([C@@H]2c3[nH]c4ccccc4c3C[C@@H]3C(=O)N([C@@H]4CCN(Cc5ccccc5)C4)CC(=O)N23)cc1OC`, the IC50 in assay [1] is > 1000 nM; in assay [2], 1000 nM.
For the compound `O=C1[C@H]2Cc3c([nH]c4ccccc34)[C@@H](c3ccc4c(c3)OCO4)N2C(=O)CN1[C@@H]1CCN(CCc2ncc[nH]2)C1`, the values for the Selectivity ratio in assay [3] and in assay [4] were 2.9 and 300, respectively. In addition, the figures for the concentration for half-maximal inhibition (IC50) (in assay [1]; against Phosphodiesterase 6; in assay [2]) were 1.2 nM, 357 nM and 3.5 nM, respectively.
For `O=C1[C@H]2Cc3c([nH]c4ccccc34)[C@@H](c3ccc4c(c3)OCO4)N2C(=O)CN1C1CCN(Cc2ccccc2)CC1`, the results for the IC50 (in assay [1]; at Phosphodiesterase 6) were 26 nM and 1619 nM, respectively.
Regarding `Cn1ccnc1CCN1CC[C@@H](N2CC(=O)N3[C@H](c4ccc5c(c4)OCO5)c4[nH]c5ccccc5c4C[C@@H]3C2=O)C1` (stereo in doubt; form 1) [listing 1 of 2 here], the IC50 amounted to 0.8 nM in assay [1], 494 nM against Phosphodiesterase 6 and 2.2 nM in assay [2].
Regarding `COc1ccc([C@@H]2c3[nH]c4ccccc4c3C[C@@H]3C(=O)N([C@@H]4CCN(Cc5ccccc5)C4)CC(=O)N23)cc1C`, the Selectivity ratio in assay [5] came to 0.5. Besides, the IC50 in assay [1] turned out to be 132 nM; in assay [2], 71 nM.
Turning to `O=C1[C@H]2Cc3c([nH]c4ccccc34)[C@@H](c3ccc4c(c3)OCO4)N2C(=O)CN1[C@@H]1CCN(CCC2CC2)C1`, the Selectivity ratio in assay [3] was determined as 2.7; in assay [4], 169. The concentration for half-maximal inhibition (IC50) was determined as 15.7 nM in assay [1], 2660 nM on Phosphodiesterase 6 and 43 nM in assay [2].
For the compound `COc1cccc([C@@H]2c3[nH]c4ccccc4c3C[C@@H]3C(=O)N([C@@H]4CCN(Cc5ccccc5)C4)CC(=O)N23)c1` (stereo in doubt; form 1) [listing 1 of 2 here], the Selectivity ratio in assay [5] amounted to 1.5.
`CCCCCN1CC[C@@H](N2CC(=O)N3[C@H](c4ccc5c(c4)OCO5)c4[nH]c5ccccc5c4C[C@@H]3C2=O)C1`: the Selectivity ratio in assay [3] amounted to 2.3; in assay [4] it was 134. For the same compound, the IC50 in assay [1] is 13.2 nM; at Phosphodiesterase 6 it was 1770 nM; in assay [2], 31 nM.
In the same order, the values of `O=C1[C@H]2Cc3c([nH]c4ccccc34)[C@@H](c3ccc4c(c3)OCO4)N2C(=O)CN1[C@@H]1CCN(CCc2ccccn2)C1` are 1.4, 153, 1.5 nM, 226 nM and 2.01 nM.
In the same order, the values of `O=C(CCN1CC[C@@H](N2CC(=O)N3[C@H](c4ccc5c(c4)OCO5)c4[nH]c5ccccc5c4C[C@@H]3C2=O)C1)N1CCC1` are 1.2, 211, 4 nM, 846 nM and 4.7 nM.
Regarding `O=C1[C@H]2Cc3c([nH]c4ccccc34)[C@@H](c3ccc4c(c3)OCO4)N2C(=O)CN1[C@H]1CCN(Cc2ccccc2)C1`, the half-inhibitory concentration (IC50) in assay [2] was determined as 85 nM.
With `COc1cccc([C@@H]2c3[nH]c4ccccc4c3C[C@@H]3C(=O)N([C@@H]4CCN(Cc5ccccc5)C4)CC(=O)N23)c1` (stereo in doubt; form 1) [listing 2 of 2 here], the IC50 worked out at 28.6 nM in assay [1] and 44 nM in assay [2].
On to `O=C1[C@H]2Cc3c([nH]c4ccccc34)[C@@H](c3ccc4c(c3)OCO4)N2C(=O)CN1[C@@H]1CCN(CCc2cnccn2)C1`, for which the Selectivity ratio worked out at 2.1 in assay [3] and 181 in assay [4]. Also, the half-inhibitory concentration (IC50) in assay [1] worked out at 2 nM; on Phosphodiesterase 6, 358 nM; in assay [2], 4.2 nM.
Turning to `Cn1ccnc1CCN1CC[C@@H](N2CC(=O)N3[C@H](c4ccc5c(c4)OCO5)c4[nH]c5ccccc5c4C[C@@H]3C2=O)C1` (stereo in doubt; form 2) [listing 1 of 2 here], the Selectivity ratio in assay [3] was 2; in assay [4], 173.
On to `COCCCN1CC[C@@H](N2CC(=O)N3[C@H](c4ccc5c(c4)OCO5)c4[nH]c5ccccc5c4C[C@@H]3C2=O)C1`, for which the Selectivity ratio in assay [3] was determined as 3; in assay [4] it was 188. Further, the IC50 in assay [1] was found to be 7.1 nM; against Phosphodiesterase 6, 1340 nM; in assay [2], 22 nM.
Take `O=C1[C@H]2Cc3c([nH]c4ccccc34)[C@@H](c3ccc4c(c3)OCO4)N2C(=O)CN1C1CN(Cc2ccccc2)C1`: the figures for the IC50 in assay [1] and in assay [2] were 164 nM and 950 nM, respectively.
Regarding `NC(=O)CCN1CC[C@@H](N2CC(=O)N3[C@H](c4ccc5c(c4)OCO5)c4[nH]c5ccccc5c4C[C@@H]3C2=O)C1`, the Selectivity ratio in assay [3] turned out to be 5.7; in assay [4], 189. Besides, the IC50 in assay [1] was 8.4 nM; at Phosphodiesterase 6, 1601 nM; in assay [2] it was 48 nM.
With `CCCN1CC[C@@H](N2CC(=O)N3[C@H](c4ccc5c(c4)OCO5)c4[nH]c5ccccc5c4C[C@@H]3C2=O)C1`, the results for the IC50 (in assay [1]; against Phosphodiesterase 6) were 57 nM and > 10000 nM, respectively. Besides, in assay [4], the Selectivity ratio is > 175.
In the case of `O=C1[C@H]2Cc3c([nH]c4ccccc34)[C@@H](c3ccc(O)nc3)N2C(=O)CN1[C@@H]1CCN(Cc2ccccc2)C1`, the Selectivity ratio in assay [5] came out at 0.3. Further, the concentration for half-maximal inhibition (IC50) in assay [1] amounted to 127 nM; in assay [2], 39 nM.
Take `Cn1ccnc1CCN1CC[C@@H](N2CC(=O)N3[C@H](c4ccc5c(c4)OCO5)c4[nH]c5ccccc5c4C[C@@H]3C2=O)C1` (stereo in doubt; form 2) [listing 2 of 2 here]: the IC50 was determined as 0.7 nM in assay [1], 125 nM on Phosphodiesterase 6 and 1.4 nM in assay [2].
The like results for `CN(C)CCN1CC(=O)N2[C@H](c3ccc4c(c3)OCO4)c3[nH]c4ccccc4c3C[C@@H]2C1=O` were, in that order, 134 nM, 8224 nM and 53 nM.
As for `Cn1ccnc1CCN1CC[C@@H](N2CC(=O)N3[C@H](c4ccc5c(c4)OCO5)c4[nH]c5ccccc5c4C[C@@H]3C2=O)C1` (stereo in doubt; form 1) [listing 2 of 2 here], the Selectivity ratio was determined as 2.6 in assay [3] and 640 in assay [4].
Consider `COc1cccc([C@@H]2c3[nH]c4ccccc4c3C[C@@H]3C(=O)N([C@@H]4CCN(Cc5ccccc5)C4)CC(=O)N23)c1` (stereo in doubt; form 2) [listing 1 of 2 here], for which, in assay [5], the Selectivity ratio was 0.8.
As for `COc1cccc([C@@H]2c3[nH]c4ccccc4c3C[C@@H]3C(=O)N([C@@H]4CCN(Cc5ccccc5)C4)CC(=O)N23)c1` (stereo in doubt; form 2) [listing 2 of 2 here], the values for the IC50 in assay [1] and in assay [2] were 15.6 nM and 11.8 nM, respectively.
As to `COc1ccc([C@@H]2c3[nH]c4ccccc4c3C[C@@H]3C(=O)N([C@@H]4CCN(Cc5ccccc5)C4)CC(=O)N23)cc1`, the Selectivity ratio in assay [5] stood at 2.5. The IC50 was found to be 2.7 nM in assay [1] and 6.7 nM in assay [2].
In the same order, the values of `Cc1ccc([C@@H]2c3[nH]c4ccccc4c3C[C@@H]3C(=O)N([C@@H]4CCN(Cc5ccccc5)C4)CC(=O)N23)cc1` are 0.5, 12.8 nM and 6.5 nM.
In the case of `O=C1[C@H]2Cc3c([nH]c4ccccc34)[C@@H](c3ccc4c(c3)OCO4)N2C(=O)CN1CCN1CCOCC1`, the 50% inhibitory concentration (IC50) was determined as 56 nM in assay [1] and 2966 nM against Phosphodiesterase 6.
For `O=C1[C@H]2Cc3c([nH]c4ccccc34)[C@@H](c3ccc4c(c3)OCO4)N2C(=O)CN1[C@@H]1CCN(Cc2ccccc2)C1`, the IC50 against Phosphodiesterase 6 is 249 nM; in assay [2] it was 5.5 nM.
`CN(C)CC(=O)CN1CC[C@@H](N2CC(=O)N3[C@H](c4ccc5c(c4)OCO5)c4[nH]c5ccccc5c4C[C@@H]3C2=O)C1`: in assay [3], the Selectivity ratio came to 2.4. Besides, the IC50 in assay [1] turned out to be 19.8 nM; in assay [2], 48 nM.
For the compound `C=CCCN1CC[C@@H](N2CC(=O)N3[C@H](c4ccc5c(c4)OCO5)c4[nH]c5ccccc5c4C[C@@H]3C2=O)C1`, in assay [3], the Selectivity ratio turned out to be 3. The half-inhibitory concentration (IC50) in assay [1] was 4 nM.
As to `CN(C)C(=O)CCN1CC[C@@H](N2CC(=O)N3[C@H](c4ccc5c(c4)OCO5)c4[nH]c5ccccc5c4C[C@@H]3C2=O)C1`, the figures for the Selectivity ratio in assay [3] and in assay [4] were 1.9 and 316, respectively. Moreover, the half-inhibitory concentration (IC50) in assay [1] amounted to 2.5 nM; against Phosphodiesterase 6, 807 nM; in assay [2], 4.7 nM.
The like results for `O=C1[C@H]2Cc3c([nH]c4ccccc34)[C@@H](c3ccc4c(c3)OCO4)N2C(=O)CN1[C@@H]1CCN(CCc2cccnc2)C1` were, in that order, 1.3, 144, 1.9 nM, 271 nM and 2.4 nM.
In the same order, the values of `CCNC(=O)CCN1CC[C@@H](N2CC(=O)N3[C@H](c4ccc5c(c4)OCO5)c4[nH]c5ccccc5c4C[C@@H]3C2=O)C1` are 1.2, 172, 3.6 nM, 620 nM and 4.3 nM.

The values are drawn from ChEMBL document CHEMBL1136701, “Design, synthesis and biological activity of beta-carboline-based type-5 phosphodiesterase inhibitors” (Bioorg Med Chem Lett, 2003).
